KCNK9 block: KCNK9 potassium channel inhibitors, primary screen, HEK293 cells, thallium flux; Potassium channel subfamily K member 9 (Homo sapiens), Q9NPC2; FluxOR thallium flux fluorescence; active compounds read low; AID 488922, 2010; 1.2% of 310,000 active; B-score at 10 µM;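 active = ratio B-score over 3 SD below the library mean, with starting fluorescence within 5 SD of its mean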;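 note: negative B-score means less thallium flux so channel inhibition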
KCNK3 inh: human KCNK3 channel inhibitors, primary screen, CHO cells, FluxOR thallium flux, B-score. Potassium channel subfamily K member 3 (Homo sapiens), O14649. FluxOR fluorescence; active compounds read low. B-score at 10 µM. 0.84% of 340,000 active;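 active = B-score under library mean minus 4 SD, starting fluorescence ratio at most library mean plus 5 SD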;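 note: more negative B-score means stronger inhibition of thallium flux through KCNK3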
hERG protect: hERG rescue from dofetilide block, primary screen, cell-based, CHO-hERG, FluxOR thallium flux, dofetilide IC70. Voltage-gated inwardly rectifying potassium channel KCNH2 (Homo sapiens), Q12809. dofetilide IC70 present. activation (rescue from dofetilide block), less the hit threshold, % at 10 µM. 0.51% of 310,000 active. AID 1511, 2009;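 active = activation above the mean of controls blocked by dofetilide plus 5 SD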;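 note: thallium influx through hERG after potassium depolarization seen as dye fluorescence rise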
Target sequence (Q12809 whole entry, looked up): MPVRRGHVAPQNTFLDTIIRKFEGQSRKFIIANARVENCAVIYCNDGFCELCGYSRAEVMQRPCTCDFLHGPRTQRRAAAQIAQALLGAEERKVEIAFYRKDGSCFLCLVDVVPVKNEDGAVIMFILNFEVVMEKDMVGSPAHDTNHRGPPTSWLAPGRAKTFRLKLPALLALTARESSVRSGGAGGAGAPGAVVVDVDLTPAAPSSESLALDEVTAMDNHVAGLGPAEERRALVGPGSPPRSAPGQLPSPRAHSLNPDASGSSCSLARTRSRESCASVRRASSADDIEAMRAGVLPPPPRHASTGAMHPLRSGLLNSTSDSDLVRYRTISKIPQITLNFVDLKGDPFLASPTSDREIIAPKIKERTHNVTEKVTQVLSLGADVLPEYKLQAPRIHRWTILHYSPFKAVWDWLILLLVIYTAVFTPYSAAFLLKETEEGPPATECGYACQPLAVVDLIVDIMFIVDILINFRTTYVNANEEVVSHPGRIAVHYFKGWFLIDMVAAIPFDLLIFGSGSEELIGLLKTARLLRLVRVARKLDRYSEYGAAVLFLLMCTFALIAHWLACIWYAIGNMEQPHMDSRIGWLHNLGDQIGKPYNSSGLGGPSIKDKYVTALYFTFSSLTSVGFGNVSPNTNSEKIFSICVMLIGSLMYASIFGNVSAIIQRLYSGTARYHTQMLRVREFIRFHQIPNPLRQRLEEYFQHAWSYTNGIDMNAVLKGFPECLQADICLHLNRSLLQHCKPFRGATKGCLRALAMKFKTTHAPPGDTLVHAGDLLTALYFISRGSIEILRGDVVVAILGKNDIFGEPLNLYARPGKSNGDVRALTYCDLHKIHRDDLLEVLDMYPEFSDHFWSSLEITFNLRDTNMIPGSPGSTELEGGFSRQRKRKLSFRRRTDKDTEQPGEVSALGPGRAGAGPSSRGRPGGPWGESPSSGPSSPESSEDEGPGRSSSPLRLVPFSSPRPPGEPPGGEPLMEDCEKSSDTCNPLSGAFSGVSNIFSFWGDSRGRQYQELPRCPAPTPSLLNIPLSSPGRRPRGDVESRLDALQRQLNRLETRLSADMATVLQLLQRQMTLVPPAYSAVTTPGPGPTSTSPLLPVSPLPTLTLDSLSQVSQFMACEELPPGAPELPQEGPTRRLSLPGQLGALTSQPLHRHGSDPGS
KCNQ1 act: potentiators or activators of KCNQ1 channel, primary screen, cell-based, thallium flux, high-throughput. 0.35% of 310,000 active. CHO-K1 KCNQ1, thallium flux FluxOR fluorescence; active compounds read high. Potassium voltage-gated channel subfamily KQT member 1 (Homo sapiens), P51787. AID 2648, 2010. B-score at 10 µM;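 active = fluorescence ratio B-score, a plate-corrected score, at least three library SD, with initial intensity B-score within 5 SD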
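Assay system: CHO-K1 cells stably expressing KCNQ1; Medium: assay buffer with matched DMSO; Also added: K+/Tl+ depolarizing stimulus; Dosing: single dose; Timing: dye 90 min, compound 20 min, room temperature; Measured by: kinetic FluxOR thallium fluorescence, 10-s 1-Hz baseline, 110-s post-stimulus read; Read-out: peak-minus-minimum fluorescence over initial fluorescence, negative-control normalized, B-scored.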
KCNQ1 inh: inhibitors of human KCNQ1 channel, primary screen, cell-based, thallium flux, high-throughput; Potassium voltage-gated channel subfamily KQT member 1 (Homo sapiens), P51787; B-score at 10 µM; CHO-K1 KCNQ1, FluxOR thallium flux fluorescence; active compounds read high; 1.3% of 310,000 active;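 active = compounds whose thallium flux B-score, printed positive for inhibition, exceeds three library SD while starting fluorescence stays within three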;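 note: channel opened by potassium depolarization with thallium stimulus after 20 min compound exposure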
Kir21 block: inhibitors of mouse Kir2.1 inward-rectifier potassium channel; Inward rectifier potassium channel 2 (Mus musculus), P35561; HEK293-Kir2.1, FluxOR thallium flux fluorescence; active compounds read low; B-score at 10 µM; 0.85% of 310,000 active; AID 1672, 2009;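 active = fluorescence ratio B-score at or below minus 3 SD of library scores, with starting-brightness B-score within 2 SD, cut at about -4.2 in these data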;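 note: channel flux triggered by added potassium and thallium sulfate stimulus; B-score of peak minus minimum fluorescence over baseline after thallium stimulus; more negative B-score means stronger Kir2.1 block with less thallium influx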
Hits are given with their value; n = inactive; x = no result shown. Hits are enriched below; roughly 3.8% of the tested compounds scored in any of these assays.

SMILES	KCNK9 block	KCNK3 inh	hERG protect	KCNQ1 act	KCNQ1 inh	Kir21 block
Fc1cccc(NCCc2c[nH]c3ccccc23)n1	n	n	n	n	n	n
CC(Sc1nnc(-c2cccnc2)n1N)C(=O)Nc1ccc2c(c1)OCCO2 (stereo not given)	x	n	x	x	x	x
O=C(O)Cc1coc2ccc3ccccc3c12	n	n	n	n	n	n
COc1ccc(/C=N/NC(=O)c2cc(C34CC5CC(CC(C5)C3)C4)[nH]n2)cc1O	n	n	n	n	6	n
Cc1ccc(C2CC(=O)NC(SCc3ccccc3)=C2C#N)cc1 (stereo not given)	n	n	n	n	n	-4.3
COc1ccc(CNC(=O)COC(=O)CCn2c(C)csc2=O)cc1OC	n	n	n	n	n	n
Cc1ccc(C(=O)NC(=S)NNC(=O)COc2ccc([N+](=O)[O-])cc2)cc1	n	n	n	8	n	n
C/C(=N\NC(N)=S)c1cc(-c2ccccc2)c(-c2ccccc2)s1	-8	n	n	n	n	n
CC(C)(C)c1ccc(C(=O)NCc2nnc(SCC(=O)NC3CCCCC3)o2)cc1	n	n	n	n	n	n
Cc1nc(=O)c(-c2ccccc2)c(C)n1-c1ccccc1	n	n	n	n	n	n
Cc1cccc(NC(=O)CSc2ncnc3sc(C)c(C)c23)n1	n	n	n	n	n	n
CC(Oc1cccc(Cl)c1)C(=O)Nc1ccccc1C(=O)N1CCCCC1 (stereo not given)	n	n	n	n	n	n
C(C#CCCCCCCCCC[n+]1ccccc1)#CCCCCCCCCC[n+]1ccccc1	n	n	n	n	n	-15
Cc1c(C(=O)N2CCN(Cc3ccc4c(c3)OCO4)CC2)sc2ncnc(N3CCN(c4ccccc4)CC3)c12	n	n	n	n	7	n
COc1ccc(-c2noc(CN(C)C(=O)c3ccoc3C)n2)cc1	n	n	n	n	n	n
COc1ccccc1NS(=O)(=O)c1ccc(OC)c(OC)c1	n	n	n	n	n	n
COc1ccc(S(=O)(=O)N2CCCCCC2)cc1C(=O)N1CCN(c2ccc(F)cc2)CC1	x	n	x	x	x	x
O=C(NC(=S)N1CCOCC1)C12CC3CCC(CC(C3)C1)C2	n	n	n	n	n	n
Cc1ccc(C(=O)Nc2ccc(N3CCOCC3)nc2)cc1	n	n	n	n	n	n
Cc1cc(/C=c2/sc3nc4ccccc4n3c2=O)c(C)n1-c1ccccn1	n	n	n	n	n	n
C/C(=N\N=C(c1ccccc1)c1ccccc1)c1cccs1	n	n	n	n	6	n
CCN(Cc1ccccc1)S(=O)(=O)c1ccc(C(=O)N(CCCN(C)C)c2nc3cc4c(cc3s2)OCO4)cc1	n	n	n	n	6	n
COc1ccc(N2C3=C(CC4=C2CC(C)(C)CC4=O)C(=O)CC(C)(C)C3)cc1	n	n	n	n	n	-5.13
Cc1cccc(S(=O)(=O)Nc2cccc3c2C(=O)c2ccccc2-3)c1	n	n	n	9	n	n
O=C(CSc1nc2ccccc2n1Cc1ccc(Cl)cc1)N/N=C/c1ccc(C(=O)O)cc1	-6.8	n	n	n	n	n
CNCCCOc1ccc(C)cc1Br	n	n	n	n	n	n
COc1cccc(NC(=O)C2C3C=CC(C3)C2C(=O)O)c1 (stereo not given)	n	n	7.4	n	n	n
O=C(NC1CCCCC1)C1CCCN(S(=O)(=O)c2cccc3cccnc23)C1 (stereo not given)	n	n	n	n	n	n
CCCn1c(SCC(=O)N2CCN(C(C)=O)CC2)nc2sc3c(c2c1=O)CCC3	n	n	25	16	n	n
